Experimental data published in ChEMBL document CHEMBL4052583, “A Potent, Selective, and Orally Bioavailable HCV NS5A Inhibitor for Treatment of Hepatitis C Virus: (S)-1-((R)-2-(Cyclopropanecarboxamido)-2-phenylacetyl)-N-(4-phenylthiazol-2-yl)pyrrolidine-2-carboxamide” (J Med Chem, 2017).

Experiments:
[1] = Inhibition of NS5A in HCV genotype 1b Ava5 infected in human HuH7 cells containing Ava5-EG(D4AB)SEAP subgenomic replicons assessed as reduction in viral replicon growth incubated for 1 day by Phospha-light assay method; assay type: cell-based, Hepatitis C virus subtype 1b; settings: Hepatitis C virus, Ava5, 24 h
[2] = Cytotoxic activity against human HuH7 cells containing HCV subgenomic replicons Ava5-EG(D4AB)SEAP by MTS assay; assay type: cell-based, Huh-7
[3] = Clearance in Sprague-Dawley rat at 1 mg/kg, iv after 1 to 24 hrs by HPLC-MS/MS method; assay type: ADME, organism-based; settings: in vivo
Summary of the method: (§1)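 Rats received a single intravenous dose of 1 mg/kg. Clearance (mL/min/kg), steady-state volume of distribution (L/kg), half-life (h) and AUC (ng/mL×h) were reported as mean ± spread.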

[4] = Volume of distribution at steady state in Sprague-Dawley rat at 1 mg/kg, iv after 1 to 24 hrs by HPLC-MS/MS method; assay type: ADME, organism-based; settings: in vivo, read-out: Vdss; summary of the method: as §1
[5] = Half life in Sprague-Dawley rat at 1 mg/kg, iv after 1 to 24 hrs by HPLC-MS/MS method; assay type: ADME, organism-based; settings: in vivo; summary of the method: as §1
[6] = AUC in Sprague-Dawley rat at 1 mg/kg, iv after 1 to 24 hrs by HPLC-MS/MS method; assay type: ADME, organism-based; settings: in vivo; summary of the method: as §1
[7] = Cmax in Sprague-Dawley rat at 5 mg/kg, po after 1 to 24 hrs by HPLC-MS/MS method; assay type: ADME, organism-based; set-up: dose 5 mg/kg, route oral; settings: in vivo
Summary of the method: (§2)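 Rats were dosed orally at 5 mg/kg. Tmax (h), Cmax (ng/mL), AUC (ng/mL×h) and oral bioavailability F (%) were reported.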

[8] = Tmax in Sprague-Dawley rat at 5 mg/kg, po after 1 to 24 hrs by HPLC-MS/MS method; assay type: ADME, organism-based; settings: in vivo; summary of the method: as §2
[9] = Half life in Sprague-Dawley rat at 5 mg/kg, po after 1 to 24 hrs by HPLC-MS/MS method; assay type: ADME, organism-based; settings: in vivo
[10] = AUC in Sprague-Dawley rat at 5 mg/kg, po after 1 to 24 hrs by HPLC-MS/MS method; assay type: ADME, organism-based; settings: in vivo; summary of the method: as §2
[11] = Oral bioavailability in Sprague-Dawley rat at 5 mg/kg after 1 to 24 hrs by HPLC-MS/MS method; assay type: ADME, organism-based; settings: in vivo; summary of the method: as §2
[12] = Selectivity index, ratio of CC50 for cytotoxic activity against human HuH7 cells containing HCV subgenomic replicons Ava5-EG(D4AB)SEAP to IC50 for inhibition of NS5A in HCV genotype 1b Ava5 infected in human HuH7 cells containing Ava5-EG(D4AB)SEAP subgenomic replicons

Row | SMILES | EC50 [1] [nM] | CC50 [2] [nM] | other results
1 | O=C(Nc1nc(-c2ccccc2)cs1)[C@@H]1CCCN1C(=O)[C@H](NC(=O)N1CCCCC1)c1ccccc1 | 3.1 | > 50000 | –
2 | O=C(Nc1nc(-c2ccccc2)cs1)[C@@H]1CCCN1C(=O)[C@H](NC(=O)N1CCCC1)c1ccccc1 | 3.1 | > 50000 | clearance [3]: 55.1 mL/min/kg; Vd [4]: 1.1 L/kg; half-life [5]: 0.5 h; AUC [6]: 311 ng·h/mL; Cmax [7]: 63.9 ng/mL; Tmax [8]: 2.8 h; half-life [9]: 2.4 h; AUC [10]: 288 ng·h/mL; bioavailability [11]: 20.4%
3 | O=C(Nc1nc(-c2ccccc2)cs1)[C@@H]1CCCN1C(=O)[C@H](NC(=S)Nc1cccnc1)c1ccccc1 | 23 | > 50000 | –
4 | CC[C@@H](NC(=O)N1CCOCC1)C(=O)N1CCC[C@H]1C(=O)Nc1nc(-c2ccccc2)cs1 | 1630 | > 50000 | –
5 | CCN(CC)C(=O)N[C@@H](C(=O)N1CCC[C@H]1C(=O)Nc1nc(-c2ccccc2)cs1)c1ccccc1 | 18 | > 50000 | –
6 | O=C(N[C@@H](C(=O)N1CCC[C@H]1C(=O)Nc1nc(-c2ccccc2)cs1)c1ccccc1)c1ccncc1 | 3.8 | > 50000 | clearance [3]: 62.2 mL/min/kg; Vd [4]: 1.8 L/kg; half-life [5]: 0.5 h; AUC [6]: 296 ng·h/mL; Cmax [7]: 58.3 ng/mL; Tmax [8]: 0.7 h; half-life [9]: 4.5 h; AUC [10]: 125 ng·h/mL; bioavailability [11]: 10.1%
7 | O=C(Nc1nc(-c2ccccc2)cs1)[C@@H]1CCCN1C(=O)[C@H](NC(=O)N1CCOCC1)c1ccccc1 | 0.92 | > 50000 | clearance [3]: 38.4 mL/min/kg; Vd [4]: 1.04 L/kg; half-life [5]: 0.46 h; AUC [6]: 436 ng·h/mL; Cmax [7]: 247 ng/mL; Tmax [8]: 0.8 h; half-life [9]: 1.6 h; AUC [10]: 404 ng·h/mL; bioavailability [11]: 18.7%
8 | O=C(Nc1nc(-c2ccccc2)cs1)[C@@H]1CCCN1C(=O)[C@H](NC(=S)NC1CCCC1)c1ccccc1 | 5.2 | > 50000 | –
9 | O=C(N[C@@H](C(=O)N1CCC[C@H]1C(=O)Nc1nc(-c2ccccc2)cs1)c1ccccc1)C1CC1 | 4.6 | > 50000 | clearance [3]: 27.1 mL/min/kg; Vd [4]: 1.32 L/kg; Ratio CC50/EC50 [12]: >10000; half-life [5]: 1.3 h; AUC [6]: 635 ng·h/mL; Cmax [7]: 260 ng/mL; Tmax [8]: 0.8 h; half-life [9]: 2.8 h; AUC [10]: 1440 ng·h/mL; bioavailability [11]: 45%
10 | O=C(Nc1ccncc1)N[C@@H](C(=O)N1CCC[C@H]1C(=O)Nc1nc(-c2ccccc2)cs1)c1ccccc1 | 22 | > 50000 | –
11 | CC(C)(C)c1csc(NC(=O)[C@@H]2CCCN2C(=O)[C@H](NC(=O)N2CCOCC2)c2ccccc2)n1 | 21 | > 50000 | –
12 | CCC(=O)N[C@@H](C(=O)N1CCC[C@H]1C(=O)Nc1nc(-c2ccccc2)cs1)c1ccccc1 | 23 | > 50000 | –
13 | CC(C)(C)C(=O)N[C@@H](C(=O)N1CCC[C@H]1C(=O)Nc1nc(-c2ccccc2)cs1)c1ccccc1 | 86 | > 50000 | –
14 | O=C(NC1CC1)N[C@@H](C(=O)N1CCC[C@H]1C(=O)Nc1nc(-c2ccccc2)cs1)c1ccccc1 | 3.5 | > 50000 | –
15 | O=C(N[C@@H](C(=O)N1CCC[C@H]1c1ncc(-c2ccccc2)[nH]1)c1ccccc1)N1CCOCC1 | 98 | > 50000 | –
16 | O=C(Nc1nc(-c2ccccc2)cs1)[C@@H]1CCCN1C(=O)[C@H](NC(=S)NC1CCCCC1)c1ccccc1 | 3.2 | > 50000 | –
17 | O=C(Nc1nc(-c2ccccc2)cs1)[C@@H]1CCCN1C(=O)[C@H](NC(=S)Nc1ccccc1)c1ccccc1 | 46 | > 50000 | –
18 | O=C(N[C@@H](C(=O)N1CCC[C@H]1C(=O)Nc1nc(-c2ccccc2)cs1)c1ccccc1)C1CCCC1 | 13 | > 50000 | –
19 | CCC[C@@H](NC(=O)N1CCOCC1)C(=O)N1CCC[C@H]1C(=O)Nc1nc(-c2ccccc2)cs1 | 270 | > 50000 | –
20 | O=C(Nc1nccs1)[C@@H]1CCCN1C(=O)[C@H](NC(=O)N1CCOCC1)c1ccccc1 | 9650 | > 50000 | –
21 | O=C(N[C@@H](C(=O)N1CCC[C@H]1c1nc(-c2ccccc2)cs1)c1ccccc1)N1CCOCC1 | 9440 | > 50000 | –
22 | CC(C)[C@@H](NC(=O)N1CCOCC1)C(=O)N1CCC[C@H]1C(=O)Nc1nc(-c2ccccc2)cs1 | 990 | > 50000 | –

Row | SMILES | EC50 [1] [nM] | CC50 [2] [nM] | other results
23 | O=C(Nc1ccccn1)N[C@@H](C(=O)N1CCC[C@H]1C(=O)Nc1nc(-c2ccccc2)cs1)c1ccccc1 | 30 | > 50000 | –
24 | O=C(N[C@@H](C(=O)N1CCC[C@H]1C(=O)Nc1nc(-c2ccccc2)cs1)c1ccccc1)c1ccccn1 | 22 | > 50000 | –
25 | CCCC(=O)N[C@@H](C(=O)N1CCC[C@H]1C(=O)Nc1nc(-c2ccccc2)cs1)c1ccccc1 | 15 | > 50000 | –
26 | O=C(N[C@@H](C(=O)N1CCC[C@H]1C(=O)Nc1nc(-c2ccccc2)cs1)c1ccccc1)c1ccccc1 | 15 | > 50000 | clearance [3]: 44.8 mL/min/kg; Vd [4]: 4.2 L/kg; half-life [5]: 2.3 h; AUC [6]: 367 ng·h/mL; Cmax [7]: 109 ng/mL; Tmax [8]: 2.3 h; half-life [9]: 2.7 h; AUC [10]: 588 ng·h/mL; bioavailability [11]: 31%
27 | CC(C)(C)[C@@H](NC(=O)N1CCOCC1)C(=O)N1CCC[C@H]1C(=O)Nc1nc(-c2ccccc2)cs1 | 7060 | > 50000 | –
28 | O=C(N[C@@H](C(=O)N1CCC[C@H]1c1nc(-c2ccccc2)no1)c1ccccc1)N1CCOCC1 | > 50000 | > 50000 | –
29 | O=C(Nc1nc(-c2ccccc2)cs1)[C@@H]1CCCN1C(=O)[C@H](NC(=S)NC1CC1)c1ccccc1 | 34 | > 50000 | –
30 | O=C(N[C@@H](C(=O)N1CCC[C@H]1C(=O)Nc1nc(-c2ccccc2)cs1)c1ccccc1)c1cccnc1 | 13 | > 50000 | –
31 | CN1CCN(C(=O)N[C@@H](C(=O)N2CCC[C@H]2C(=O)Nc2nc(-c3ccccc3)cs2)c2ccccc2)CC1 | 0.85 | > 50000 | –
32 | CC(C)C(=O)N[C@@H](C(=O)N1CCC[C@H]1C(=O)Nc1nc(-c2ccccc2)cs1)c1ccccc1 | 36 | > 50000 | –
33 | O=C(N[C@@H](C(=O)N1CCC[C@H]1c1ncc(-c2ccccc2)s1)c1ccccc1)N1CCOCC1 | 2970 | > 50000 | –
34 | CN(C)C(=O)N[C@@H](C(=O)N1CCC[C@H]1C(=O)Nc1nc(-c2ccccc2)cs1)c1ccccc1 | 11 | > 50000 | –
35 | O=C(NC1CCCC1)N[C@@H](C(=O)N1CCC[C@H]1C(=O)Nc1nc(-c2ccccc2)cs1)c1ccccc1 | 13 | > 50000 | –
36 | O=C(NC1CCCCCC1)N[C@@H](C(=O)N1CCC[C@H]1C(=O)Nc1nc(-c2ccccc2)cs1)c1ccccc1 | 3.8 | > 50000 | –
37 | O=C(NC1CCCCC1)N[C@@H](C(=O)N1CCC[C@H]1C(=O)Nc1nc(-c2ccccc2)cs1)c1ccccc1 | 3.3 | > 50000 | –
38 | CC(=O)N[C@@H](C(=O)N1CCC[C@H]1C(=O)Nc1nc(-c2ccccc2)cs1)c1ccccc1 | 16 | > 50000 | –
39 | C[C@@H](NC(=O)N1CCOCC1)C(=O)N1CCC[C@H]1C(=O)Nc1nc(-c2ccccc2)cs1 | 1310 | > 50000 | –
40 | O=C(Nc1cccnc1)N[C@@H](C(=O)N1CCC[C@H]1C(=O)Nc1nc(-c2ccccc2)cs1)c1ccccc1 | 1.9 | > 50000 | –
41 | O=C(Nc1ccccc1)N[C@@H](C(=O)N1CCC[C@H]1C(=O)Nc1nc(-c2ccccc2)cs1)c1ccccc1 | 2.3 | > 50000 | –
42 | O=C(N[C@@H](C(=O)N1CCC[C@H]1C(=O)Nc1nc(-c2ccccc2)cs1)c1ccccc1)C1CCCCC1 | 14 | > 50000 | –
43 | O=C(Nc1nc(C2CCCCC2)cs1)[C@@H]1CCCN1C(=O)[C@H](NC(=O)N1CCOCC1)c1ccccc1 | 6 | > 50000 | –
44 | Cc1csc(NC(=O)[C@@H]2CCCN2C(=O)[C@H](NC(=O)N2CCOCC2)c2ccccc2)n1 | 400 | > 50000 | –
